Screening data as filed in PubChem.
This is a sample that favours compounds with a hit; in the whole collection about 2.6% have one here.
UCH37 inh: inhibitors of human UCH37 deubiquitinase, primary screen, biochemical, Ub-AMC cleavage, fluorescence; purified proteasome/UCH37; inhibition, % (no concentration beside the values); hit rate 0.33% among 330,000;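 active = mean inhibition over replicate wells above about 20%, limit read from the data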;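 note: 0% = compound-free wells with enzyme and 100% = wells lacking proteasome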
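Assay system: Proteasome-bound UCH37. Buffer or medium: pH 7.4 Tris-HCl (50 mM) with ovalbumin, ATP-MgCl2, DTT. Incubation: 30 min preincubation with enzyme, 25 min cleavage at room temperature. Measured by: fluorescence, ex 355 nm, em 460 nm. Read-out basis: percent inhibition. Control set: wells without proteasome as full block, compound-free enzyme plus substrate as uninhibited.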
SIRT5 inh: SIRT5 desuccinylase inhibitors, primary screen, biochemical, fluorescence imaging, single point, set 5. NAD-dependent protein deacylase sirtuin-5, mitochondrial (Homo sapiens), Q9NXA8. Purified SirT5, succinyl-peptide AMC, trypsin-coupled fluorescence. inhibition, % at 15 µM. hit rate 1.1% among 330,000. AID 652115, 2013; in the data active = inhibition above about 15%
Target sequence (Q9NXA8 whole entry, looked up): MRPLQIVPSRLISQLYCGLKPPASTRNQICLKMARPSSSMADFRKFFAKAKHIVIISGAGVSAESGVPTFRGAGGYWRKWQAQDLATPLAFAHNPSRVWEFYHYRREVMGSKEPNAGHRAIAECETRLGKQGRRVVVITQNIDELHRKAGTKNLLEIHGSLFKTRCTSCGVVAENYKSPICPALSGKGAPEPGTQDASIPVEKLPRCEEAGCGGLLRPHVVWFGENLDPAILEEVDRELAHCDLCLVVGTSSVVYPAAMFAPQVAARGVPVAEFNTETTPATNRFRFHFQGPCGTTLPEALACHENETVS
Casp6 inh: human caspase-6 inhibitors, primary screen, biochemical, VEID-R110 fluorescence, single point, set 2. AID 686996, 2013. P55212. hit rate 0.53% among 350,000. purified caspase-6, Z-VEID-R110 cleavage fluorescence. inhibition, % at 12.5 µM;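 active = mean inhibition across replicates at least about 35%, with every replicate also reaching that limit, limit read from the data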;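 note: 0% = median of neutral control wells and 100% = no fluorescence left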
NSD2 HMT inh: NSD2 histone methyltransferase inhibitors, primary screen, biochemical, AlphaScreen, single concentration, set 2. Histone-lysine N-methyltransferase NSD2 (Homo sapiens), O96028. NSD2 peptide methylation, 120 min. inhibition, % at 12.5 µM. hit rate 0.54% among 310,000; in the data active = inhibition above about 50%
FGF22 binding: binders of human FGF22 protein, primary screen, FGF22 synaptogenesis inhibitor project, biophysical, thermal shift, single point; recombinant FGF22 thermal shift, SYPRO orange fluorescence; percent of sucrose octasulfate shift, DMSO zero; hit rate 1.5% among 340,000; activity (Tm shift, normalised), % at 9.99 µM; AID 651658, 2012;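 active = mean Tm shift, scaled 0 neutral to 100 positive control, at about 1.3% or above, every replicate too, limit read from the data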
Target sequence (Q9HCT0 whole entry, looked up): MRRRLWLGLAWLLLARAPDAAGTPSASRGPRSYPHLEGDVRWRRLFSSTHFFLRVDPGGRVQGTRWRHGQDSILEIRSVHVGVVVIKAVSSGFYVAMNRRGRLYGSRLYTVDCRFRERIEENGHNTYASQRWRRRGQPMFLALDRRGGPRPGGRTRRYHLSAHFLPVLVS
Starred values were filed as active, the others as inactive; ! = a repeat was not active.

Screening OC(C1=CC(=Cc2ccncc2)c2ccccc21)c1ccncc1 (configuration not stated) returned UCH37 inh 9, Casp6 inh 0, NSD2 HMT inh 5 and FGF22 binding 43*.
COc1ccccc1-c1ccc2n(c1=O)C[C@@H]1[C@@H](CO)[C@H](C(=O)N3CCCCC3)[C@H]2N1CC1CC1 was read as SIRT5 inh 20*, Casp6 inh -1 and FGF22 binding 0.
For O=C(NNc1nc2c(F)cc(F)cc2s1)c1ccccc1 the results were UCH37 inh 3, Casp6 inh -3, NSD2 HMT inh 0 and FGF22 binding 43*.
Screening CC(C)C(OC(=O)C1=Cc2ccccc2OC1)C(=O)NCC1CCCO1 (configuration not stated) returned SIRT5 inh 0, Casp6 inh 47* and FGF22 binding 0.
COc1ccc(Nc2nc(NCc3ccco3)nc(N/N=C/c3ccc(O)cc3)n2)cc1 was read as SIRT5 inh 0, Casp6 inh 1, NSD2 HMT inh 0 and FGF22 binding 1.9*.
Screening C[C@H](CO)N1C[C@H](C)[C@@H](CN(C)C(=O)CN(C)C)Oc2ncc(-c3ccc(C#N)cc3)cc2C1=O returned SIRT5 inh -5, Casp6 inh -1 and FGF22 binding 0.
`COc1cc2c(cc1OC)C(c1ccc3c(c1)OCO3)CC(=O)N2` (configuration not stated) gave UCH37 inh 2, SIRT5 inh -17, Casp6 inh 1, NSD2 HMT inh 8 and FGF22 binding 0.
For COc1ccc(N=Nc2c(N)nn(C)c2N)cc1 the results were UCH37 inh 18, Casp6 inh -4, NSD2 HMT inh 5 and FGF22 binding 44*.
For O=C(NN=C1CCCC1)c1ccc(Cl)cc1 the results were UCH37 inh 7, SIRT5 inh -2, Casp6 inh 0, NSD2 HMT inh -3 and FGF22 binding 0.
Screening NC(=O)NC(=O)COC(=O)CC12CC3CC(CC(C3)C1)C2 returned UCH37 inh 1, SIRT5 inh 5, Casp6 inh 13 and FGF22 binding 44*.
O=C(C1CCOCC1)N1C[C@@H]2[C@H](c3ccccc31)[C@H](CO)N2Cc1ccccc1F was read as SIRT5 inh 15*, Casp6 inh -3 and FGF22 binding -1.
`O=C(NN=Cc1ccc(Sc2nc3ccccc3s2)c([N+](=O)[O-])c1)c1ccccn1` gave UCH37 inh 2.
N#C[C@@H]1[C@H](c2ccccc2C2=CCCCC2)[C@@H](CO)N1C(=O)c1ccccn1 was read as SIRT5 inh 0 and FGF22 binding 0.
For CC(=O)c1c(C)[nH]c(C(=O)Nc2cc(C)ccc2C)c1C the results were UCH37 inh 0, SIRT5 inh -1, Casp6 inh 0 and FGF22 binding 0.
`O=C(C1CC1)N1CC2(C1)[C@H](c1ccccc1)[C@@H](CO)N2Cc1nccs1` gave SIRT5 inh 1, Casp6 inh -3 and FGF22 binding 1.
For CC(C)(C)c1ccc(C(=O)Nc2ccc(S(=O)(=O)Nc3cnc4ccccc4n3)cc2)cc1 the results were UCH37 inh 3, SIRT5 inh -1, Casp6 inh 61*, NSD2 HMT inh 20 and FGF22 binding 0.
Screening CC=Cc1ccc2n(c1=O)C[C@@H]1[C@@H](CO)[C@H](C(=O)NCCN3CCCC3)N(C(=O)NC(C)C)[C@H]21 (mixture of isomers) returned SIRT5 inh -11, Casp6 inh -71 and FGF22 binding 0.
Cn1c(=O)c(C(=O)CN2CCN(S(=O)(=O)c3ccccc3)CC2)c(N)n(Cc2ccccc2)c1=O was read as UCH37 inh 5 and NSD2 HMT inh 0.
For CN1C(=O)c2cc(NC(=O)Cc3cccs3)ccc2OC[C@@H]2O[C@@H](CC(=O)NCCc3ccncc3)CC[C@@H]21 the results were SIRT5 inh 0, Casp6 inh 69* and FGF22 binding 0.
Screening C[C@H](CO)N1C[C@H](C)[C@H](CN(C)C(=O)Cc2ccccc2)Oc2ncc(C3=CCCCC3)cc2C1=O returned SIRT5 inh 21*, Casp6 inh 1 and FGF22 binding 0.
`CN(Cc1ccon1)Cc1cn[nH]c1-c1ccc(-c2ccccc2)cc1` gave UCH37 inh 1, SIRT5 inh -6, Casp6 inh -6, NSD2 HMT inh 0 and FGF22 binding 43*.
Screening CN(C)C(=O)c1ccc(-c2ccc(C3[C@@H]4CN(C(=O)Cc5ccccc5)C[C@H]3N4)cc2)cc1 (some centres not stated) returned SIRT5 inh 17*! and Casp6 inh 0.
For COc1cccc(S(=O)(=O)Nc2ccc3c(c2)[C@@H]2C[C@H](CC(=O)NCC(F)(F)F)O[C@@H](CO)[C@@H]2O3)c1 the results were SIRT5 inh -1, Casp6 inh 0 and FGF22 binding 0.
Screening COc1ccc(OCCNC(=O)C(Cc2c[nH]c3ccccc23)NC(C)=O)cc1 (configuration not stated) returned UCH37 inh 4, SIRT5 inh -3, Casp6 inh -1, NSD2 HMT inh -1 and FGF22 binding 0.
For COC(=O)[C@@H]1CCCN1C(=O)CCc1nnc(CCC2CCCCC2)o1 the results were UCH37 inh 2, SIRT5 inh -2, Casp6 inh -2, NSD2 HMT inh -2 and FGF22 binding 43*.
Screening COc1ccccc1/C=N/NC(=O)CCn1cnc2ccccc21 returned SIRT5 inh 0, Casp6 inh 3, NSD2 HMT inh -2 and FGF22 binding 44*.
C[C@H](CO)N1C[C@H](C)[C@H](CN(C)C)Oc2ccc(NC(=O)Nc3ccccc3)cc2C1=O was read as SIRT5 inh 0, Casp6 inh 1 and FGF22 binding 0.
For C[C@@H]1CN([C@H](C)CO)C(=O)c2cc(NS(=O)(=O)c3ccc(Cl)cc3)ccc2O[C@H]1CN(C)Cc1ccc2c(c1)OCO2 the results were SIRT5 inh 20*, Casp6 inh 2 and FGF22 binding 0.
Screening COc1ccc2[nH]c(C)c(CCNC(=S)Nc3ccccc3OC)c2c1 returned UCH37 inh 2, SIRT5 inh 0, Casp6 inh 3, NSD2 HMT inh 4 and FGF22 binding 43*.
For COc1ccc2[nH]c(C)c(CCNC(=S)Nc3cc(C)ccc3C)c2c1 the results were UCH37 inh 2, SIRT5 inh -4, Casp6 inh -2 and FGF22 binding 0.
